Measurements reported in ChEMBL document CHEMBL1142544 (J Med Chem, 2008).
Active and inactive are the calls of the source. The rule behind the calls is not given here.

Legend:
[1] = target: T1, Farnesyl pyrophosphate synthase (Homo sapiens, UniProt P14324); experiment: Inhibition of human FPP synthase expressed in Escherichia coli BL21 (DE3)
T1 sequence (P14324 whole entry): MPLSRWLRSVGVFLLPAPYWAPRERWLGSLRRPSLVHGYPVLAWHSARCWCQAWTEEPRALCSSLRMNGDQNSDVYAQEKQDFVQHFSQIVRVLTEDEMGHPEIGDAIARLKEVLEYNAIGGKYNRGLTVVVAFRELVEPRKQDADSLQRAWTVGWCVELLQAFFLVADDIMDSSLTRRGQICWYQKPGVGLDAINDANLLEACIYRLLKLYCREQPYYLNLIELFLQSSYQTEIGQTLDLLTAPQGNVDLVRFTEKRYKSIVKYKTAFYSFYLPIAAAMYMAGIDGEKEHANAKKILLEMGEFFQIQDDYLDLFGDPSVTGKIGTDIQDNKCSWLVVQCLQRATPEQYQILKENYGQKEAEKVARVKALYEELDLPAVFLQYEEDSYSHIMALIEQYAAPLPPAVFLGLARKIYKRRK

[2] = Stimulation of human Vgamma9Vdelta2 T lymphocytes assessed as gamma delta expansion factor after 7 days; assay type: functional
[3] = Induction of apoptosis in human CEM-VBL300 cells expressing p-glycoprotein at 100 uM by flow cytometry; assay type: functional
Summary of the method: (§1)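 Tumor cells were exposed to 100 µM compound. Cells (1 × 10⁶) were washed in PBS, pelleted at 200g for 5 min, and stained with FITC-annexin V plus propidium iodide for 15 min at 20 °C. The percentage of annexin-V-positive cells was measured by flow cytometry.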

[4] = system: HuT78; experiment: Induction of apoptosis in human HUT78 cells at 100 uM by flow cytometry; assay type: functional; summary of the method: as §1
[5] = system: K562; experiment: Induction of apoptosis in human K-562 cells expressing Bcr-Abl at <50 uM by flow cytometry; assay type: functional, cell-based
[6] = system: BT-549; experiment: Antitumor activity against human BT-549 cells xenografted SCID mouse co-transfected with human gamma delta T lymphocytes assessed as survival time prolongation at 2 ug, ip coadministered with human recombinant IL2; assay type: functional, organism-based
Summary of the method: (§2)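 SCID mice were conditioned by irradiation and anti-asialo-GM1 monoclonal antibody. On day 0 they received a single ip injection of BT549 breast cancer cells (2 × 10⁶/mouse). Drug was given ip (2 µg or 5 µg) with the tumor cells, alone or with ip human rIL-2 (300 ng). Where indicated, purified human γδ T cells (2 × 10⁷/mouse) were added. Cells and drug were reinjected every 15 days, with IL-2 on the same day and days 3 and 6 after. Read-out was mean survival time in days.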

[7] = system: BT-549; experiment: Antitumor activity against human BT-549 cells xenografted SCID mouse assessed as survival time prolongation at 2 ug, ip
[8] = system: BT-549; experiment: Antitumor activity against human BT-549 cells xenografted SCID mouse co-transfected with human gamma delta T lymphocytes assessed as survival time prolongation at 5 ug, ip; assay type: functional, cell-based; summary of the method: as §2
[9] = Cytotoxicity against human CFU-GM cells at 100 uM after 7 days
[10] = system: BT-549; experiment: Antitumor activity against human BT-549 cells xenografted SCID mouse co-transfected with human gamma delta T lymphocytes assessed as survival time prolongation at 5 ug, ip coadministered with human recombinant IL2; assay type: functional, organism-based; summary of the method: as §2
[11] = system: K562; experiment: Induction of apoptosis in human K-562 cells expressing Bcr-Abl at 100 uM by flow cytometry; assay type: functional; summary of the method: as §1
[12] = system: BT-549; experiment: Antitumor activity against human BT-549 cells xenografted SCID mouse assessed as survival time prolongation at 2 ug, ip; assay type: functional, cell-based; summary of the method: as §2
[13] = system: CCRF-CEM; experiment: Induction of apoptosis in human CCRF-CEM cells at 100 uM by flow cytometry; assay type: functional; summary of the method: as §1
[14] = system: BT-549; experiment: Antitumor activity against human BT-549 cells xenografted SCID mouse co-transfected with human gamma delta T lymphocytes assessed as survival time prolongation at 2 ug, ip; assay type: functional, cell-based
Summary of the method: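 SCID mice conditioned by irradiation plus anti-asialo-GM1 antibody; day 0 single i.p. BT549 (2 × 10⁶/mouse) with concomitant i.p. drug (2 µg), ± rIL-2 (300 ng), plus highly purified human γδ T cells (2 × 10⁷/mouse). γδ T cells and drug re-injected every 15 days; rIL-2 the same day and 3 and 6 days after each. Read-out: mean survival time (days).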

Structure (SMILES): O=P(O)(O)C(Cn1cccn1)P(=O)(O)O
- IC50 [1]: 3070 nM
- Activity [2]: >10 µM

Structure (SMILES): O=P(O)(O)C(Cn1cnc2ccccc21)P(=O)(O)O
- IC50 [1]: 16.1 nM
- Activity [2]: 1 µM

Structure (SMILES): O=P(O)(O)C(Cn1cnc2c(Cl)ncnc21)P(=O)(O)O
- IC50 [1]: 883 nM
- Activity [2]: 0.1 µM

Structure (SMILES): O.O=P(O)(O)C(O)(Cn1ccnc1)P(=O)(O)O [ZOLEDRONIC ACID]
- Activity [3]: 22%
- Activity [4]: 24%
- Activity [5]: inactive
- Activity [6]: Active
- Activity [7]: inactive
- Activity [8]: inactive
- Activity [9]: 18%
- Activity [10]: Active
- Activity [2]: 0.1 µM
- Activity [11]: 16%
- Activity [12]: inactive
- Activity [13]: 20%

Structure (SMILES): O=P(O)(O)C(Cn1ccnc1)P(=O)(O)O
- Activity [3]: 37%
- Activity [4]: 40%
- Activity [5]: inactive
- Activity [7]: inactive
- Activity [14]: Active
- Activity [9]: 15%
- Activity [2]: 0.001 µM
- Activity [11]: 15%
- Activity [12]: inactive
- Activity [13]: 22%

Structure (SMILES): O=P(O)(O)C(CSc1ncc[nH]1)P(=O)(O)O
- IC50 [1]: 28.1 nM
- Activity [2]: >10 µM

Structure (SMILES): O=P(O)(O)C(Cn1cnc2cncnc21)P(=O)(O)O
- IC50 [1]: 388 nM
- Activity [2]: 0.2 µM
